Active and inactive are the calls of the source. The calls are words filed in the database; no cut-off is given here. Peptide text beside a SMILES is read from it.

The target of data set [1] is Amyloid-beta precursor protein (Homo sapiens) (UniProt P05067). Briefly: Inhibition of HFIP-pretreated amyloid beta (1 to 42) (unknown origin) aggregation in PBS buffer at pH 7.4 assessed as effect on fibril formation at 40 uM after 48 hrs by uranyl acetate staining based transmission electron microscopy. In a few lines:
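HFIP-treated Aβ42 (final 10 µM) was incubated with compound (final 40 µM) in PBS containing 1% DMSO, pH 7.4, at 37 °C for 48 h. Pellets were collected by centrifugation and resuspended in distilled water. They were left on formvar-coated copper grids for 5 min, negatively stained with 2% uranyl acetate and imaged by TEM.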

Data set [2] shares this target. Nature of the data set: Inhibition of HFIP-pretreated amyloid beta (1 to 42) (unknown origin) aggregation in PBS buffer at pH 7.4 at 40 uM incubated for 48 hrs by thioflavin-T fluorescence assay. In a few lines: (§1)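 Aβ42 pretreated with HFIP (1 mg/mL, 30 min RT, sonicated 5 min, dried to film), then diluted from 0.1% NH4OH stock to final 10 µM in PBS (50 mM sodium phosphate, 100 mM NaCl) with compound from DMSO stock (final 1% DMSO), pH 7.4. Incubated at 37 °C for 0–48 h. Aliquots were frozen at -80 °C, then mixed with 5.0 µM Th-T in 50 mM Gly-NaOH pH 8.5. Fluorescence read at ex 430/em 510 nm, buffer background subtracted; mean ± SD, n = 4.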

For data set [3], the system named is SH-SY5Y. Briefly: Neuroprotective activity against amyloid beta (1 to 42 residues) induced cytotoxicity in human SH-SY5Y cells assessed as cell viability at 10 uM after 48 hrs by MTT assay. Type of data set: functional, cell-based. The method, boiled down:
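SH-SY5Y cells (ATCC) were grown in DMEM/F-12 with 10% FBS and penicillin/streptomycin at 37 °C, 5% CO2. Cells were plated at 2.0 × 10^4 per well and pre-incubated for 24 h. HFIP-treated Aβ42 (final 1 µM) and compound (final 10 µM) were added, with 0.5% DMSO and 0.01% NH4OH final. After 48 h, MTT (5 mg/mL stock) was added for 4 h, then DMSO was used for solubilization. Mean ± SD, n = 3.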

Data set [4] addresses Amyloid-beta precursor protein (Homo sapiens) (UniProt P05067). Nature of the data set: Inhibition of HFIP-pretreated amyloid beta (1 to 42) (unknown origin) aggregation in PBS buffer at pH 7.4 incubated for 48 hrs by thioflavin-T fluorescence assay. In a few lines:
as §1

Data set [5] has as its system SH-SY5Y. Nature of the data set: Cytotoxicity against human SH-SY5Y cells assessed as reduction in cell viability at 10 uM measured after 48 hrs by MTT assay. It is filed as cell-based. A general note: Tetrazolium dyes change colour on reduction, which living cells bring about.

Sequence of Amyloid-beta precursor protein (Homo sapiens) (P05067 whole entry): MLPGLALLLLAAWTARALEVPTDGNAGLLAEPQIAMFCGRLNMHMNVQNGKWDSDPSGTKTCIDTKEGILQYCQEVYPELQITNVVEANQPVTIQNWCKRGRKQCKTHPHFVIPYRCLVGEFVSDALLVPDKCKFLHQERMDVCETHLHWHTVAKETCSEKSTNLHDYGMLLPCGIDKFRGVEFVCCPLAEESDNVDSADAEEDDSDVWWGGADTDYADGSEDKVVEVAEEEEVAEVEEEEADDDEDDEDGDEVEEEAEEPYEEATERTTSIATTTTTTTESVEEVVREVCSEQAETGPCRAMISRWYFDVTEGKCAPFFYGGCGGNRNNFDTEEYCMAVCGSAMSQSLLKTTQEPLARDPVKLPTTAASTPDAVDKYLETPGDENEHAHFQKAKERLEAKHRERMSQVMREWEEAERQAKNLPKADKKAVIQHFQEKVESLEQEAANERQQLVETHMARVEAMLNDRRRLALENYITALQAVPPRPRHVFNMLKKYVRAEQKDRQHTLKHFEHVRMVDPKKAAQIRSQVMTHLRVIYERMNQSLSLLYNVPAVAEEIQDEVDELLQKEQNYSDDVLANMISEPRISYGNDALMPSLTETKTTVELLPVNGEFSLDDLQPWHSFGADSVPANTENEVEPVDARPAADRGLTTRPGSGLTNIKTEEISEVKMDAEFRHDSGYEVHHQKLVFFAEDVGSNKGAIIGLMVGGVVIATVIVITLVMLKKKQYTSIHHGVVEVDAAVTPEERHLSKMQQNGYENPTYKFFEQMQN

For the compound `C[C@H](NC(=O)[C@@H]1C/C=C/COc2ccc(cc2)C[C@H](NC(=O)[C@@H]2CCCN2)C(=O)N[C@@H](Cc2ccccc2)C(=O)N1)C(=O)O`, the inhibition entry in data set [1] is “inactive”. Also, in data set [2], the inhibition entry was “Active”. For the same compound, in the data set on SH-SY5Y [3], the outcome was inactive.

As for `CC(C)C[C@H](N)C(=O)N[C@H]1Cc2ccc(cc2)OC/C=C/C[C@@H](C(=O)N[C@@H](C)C(=O)O)NC(=O)[C@H](Cc2ccccc2)NC1=O`, the inhibition entry in data set [4] was “Dose-dependent effect”. Moreover, the inhibition result in data set [1] was “inactive”. For the same compound, the result in the data set on SH-SY5Y [3] was inactive.

In the case of `CC(C)C[C@H](N)C(=O)N1CCC[C@H]1C(=O)N[C@@H](Cc1ccccc1)C(=O)N[C@@H](Cc1ccccc1)C(=O)O` (H-LPFF-OH), in data set [2], the inhibition entry was “inactive”.

Regarding `O=C(O)C[C@H](NC(=O)[C@@H]1C/C=C/COc2ccc(cc2)C[C@H](NC(=O)[C@@H]2CCCN2)C(=O)N[C@@H](Cc2ccccc2)C(=O)N1)C(=O)O`, in data set [1], the inhibition result was “inactive”. For the same compound, the inhibition entry in data set [2] was “Active”. For the same compound, the outcome in the data set on SH-SY5Y [3] was inactive.

With `COC(=O)[C@@H]1C/C=C/COc2ccc(cc2)C[C@H](NC(=O)OC(C)(C)C)C(=O)N[C@@H](CC(C)C)C(=O)N1`, in data set [2], the inhibition entry was “inactive”.

On to `CC(C)C[C@H](N)C(=O)N[C@H]1C/C=C/COc2ccc(cc2)C[C@@H](C(=O)N[C@@H](C)C(=O)O)NC(=O)[C@H](Cc2ccccc2)NC1=O`, for which the inhibition result in data set [4] was “Dose-dependent effect”. In addition, in data set [1], the inhibition entry is “inactive”. In addition, the outcome with SH-SY5Y [3] was inactive. The Activity entry in the data set on SH-SY5Y [5] is “Toxic”.

Turning to `CC(C)C[C@H](N)C(=O)N[C@H]1Cc2ccc(cc2)OC/C=C/C[C@@H](C(=O)N[C@@H](CC(=O)O)C(=O)O)NC(=O)[C@H](Cc2ccccc2)NC1=O`, the inhibition result in data set [1] was “inactive”. Further, in data set [2], the inhibition entry is “Active”. The result in the data set on SH-SY5Y [3] was inactive.

For `CC(C)[C@@H]1NC(=O)[C@@H](N)C/C=C/COc2ccc(cc2)C[C@@H](C(=O)N[C@@H](Cc2ccccc2)C(=O)N[C@@H](C)C(=O)O)NC1=O`, the inhibition entry in data set [1] and in data set [2] was “inactive” each time. The outcome with SH-SY5Y [3] was inactive.

Consider `CC(C)C[C@H](N)C(=O)N[C@H](C(=O)N[C@H]1Cc2ccc(cc2)OC/C=C/C[C@@H](C(=O)O)NC(=O)[C@H](Cc2ccccc2)NC1=O)C(C)C`, for which the inhibition result in data set [1] and in data set [2] was “inactive” throughout. For the same compound, the outcome with SH-SY5Y [3] was inactive.

For the origin of these results see ChEMBL document CHEMBL4725385, “Design and synthesis of β-strand-fixed peptides inhibiting aggregation of amyloid β-protein” (Bioorg Med Chem, 2020).
